Experimental data from different studies.
Organism: Bacillus subtilis
Effect on: microbial growth

O=C(O)c1ccc(-n2cc(/C=N/Nc3cc(F)ccc3F)c(-c3ccc(F)cc3)n2)cc1  MIC (ATCC6623): 12.5 µg/mL
CN[C@H](CC(C)C)C(=O)N[C@H]1C(=O)N[C@@H](CC(N)=O)C(=O)N[C@H]2C(=O)N[C@H]3C(=O)N[C@H](C(=O)N[C@H](C(=O)O)c4cc(O)cc(O)c4-c4cc3ccc4O)[C@H](O)c3ccc(c(Cl)c3)Oc3cc2cc(c3O[C@@H]2O[C@H](CO)[C@@H](O)[C@H](O)[C@H]2O[C@H]2C[C@](C)(N)[C@H](O)[C@H](C)O2)Oc2ccc(cc2Cl)[C@H]1O  MIC (broth dilution; BS01): 0.13 µg/mL
O=C(O)c1ccc(-n2cc(/C=N/Nc3c(F)c(F)c(F)c(F)c3F)c(-c3cccc(F)c3)n2)cc1  MIC (ATCC6623): 6.25 µg/mL
Cc1cc(/C=C2\Sc3ccccc3N2CCCN2CCCCC2)c2ccccc2[n+]1C.[I-]  MIC (broth dilution; 168): 8 µg/mL
O=C(O)c1ccc(-n2cc(/C=N/Nc3cccc(Br)c3)c(-c3cccc(F)c3)n2)cc1  MIC (ATCC6623): 12.5 µg/mL
NC[C@H]1O[C@H](O[C@H]2[C@H](O)[C@@H](O[C@H]3O[C@H](CO)[C@@H](O)[C@H](N)[C@H]3O)[C@H](N)C[C@@H]2N)[C@H](O)[C@@H](O)[C@@H]1O  MIC: 2 to 4 µg/mL
Fc1ccccc1NCc1ccc(Oc2ccccn2)cc1  MIC: 1.8 µg/mL
O=C(O)CN1C(=O)/C(=C/c2ccc(-c3ccc(N(c4ccccc4)c4ccccc4)cc3)cc2)NC1=S  MIC (broth dilution; ATCC6633): 3.9 µg/mL
CC1(C)S[C@@H]2[C@H](NC(=O)[C@H](N)c3ccccc3)C(=O)N2[C@H]1C(=O)O  MIC (broth dilution; BS01): 0.13 µg/mL
O=C(O)c1ccc(-n2cc(/C=N/N(Cc3ccccc3)Cc3ccccc3)c(-c3ccc(F)cc3)n2)cc1  MIC (ATCC6623): 6.25 µg/mL
Brc1cccc(NCc2ccc(Oc3ccccn3)cc2)c1  MIC: > 6.2 µg/mL
CO[C@H]1O[C@H](COC(c2ccccc2)(c2ccccc2)c2ccccc2)[C@@H](OC(=O)c2ccc(C(C)(C)C)cc2)[C@H](OC(=O)c2ccc(C(C)(C)C)cc2)[C@H]1OC(=O)c1ccc(C(C)(C)C)cc1  MIC (broth dilution): 1.25 µg/mL
Cc1ccccc1NCc1ccc(Oc2ccccn2)cc1  MIC: 1.8 µg/mL
O=C(Nc1ccc2c(c1)OC(F)(F)O2)Nc1ccc(Cl)c(C(F)(F)F)c1  MIC (168): 1 µM
N#Cc1ccc(N/N=C/c2cn(-c3ccc(C(=O)O)cc3)nc2-c2ccc(F)cc2)cc1  MIC (ATCC6623): 25 µg/mL
Clc1ccccc1NCc1ccc(Oc2ccccn2)cc1  MIC: 1.8 µg/mL
CC1=NN(CNC(=O)c2ccccn2)C(=O)C1=NNn1c(-c2ccccc2)nc2ccccc2c1=O  MIC (broth dilution; 24 h): 104 µM
CCCCCCCCOC(=O)c1cc(O)c(O)c(O)c1  MIC (broth dilution; ATCC6633): 12.5 to 25 µM
O=C(O)c1ccc(-n2cc(/C=N/Nc3cccc(Cl)c3F)c(-c3cccc(F)c3)n2)cc1  MIC (ATCC6623): 1.56 µg/mL
CCCCC[P+](/C=C(/c1ccccc1)c1cc(Cl)ccc1OC)(CCCCC)CCCCC  MIC (21 h): 2 µM
O=C1NC(=S)S/C1=C\c1ccc(-c2ccc(N(c3ccccc3)c3ccccc3)cc2)c2ccccc12  MIC (broth dilution; ATCC6633): 1000 µg/mL
O=C(O)c1ccc(-n2cc(/C=N/N(c3ccccc3)c3ccccc3)c(-c3ccc(F)cc3)n2)cc1  MIC (ATCC6623): 1.56 µg/mL
O=C1NC(=S)N/C1=C\c1ccc(-c2ccc(N(c3ccccc3)c3ccccc3)cc2)c2ccccc12  MIC (broth dilution; ATCC6633): > 1000 µg/mL
O=C(O)c1ccc(-n2cc(/C=N/N(Cc3ccccc3)c3ccccc3)c(-c3cccc(F)c3)n2)cc1  MIC (ATCC6623): 1.56 µg/mL
CCCC[P+](/C=C(/c1ccccc1)c1cc(Cl)ccc1O)(CCCC)CCCC  MIC (21 h): 10 µM
C[C@@H](O)[C@H]1C(=O)N2C(C(=O)O)=C(S[C@@H]3CN[C@H](C(=O)N(C)C)C3)[C@H](C)[C@H]12  MIC (broth dilution; 24 h): 0.0625 µg/mL
COc1cccc(NCc2ccc(Oc3ccccn3)cc2)c1  MIC: 1.6 µg/mL
NC[C@H]1O[C@H](O[C@H]2[C@H](O)[C@@H](O[C@H]3O[C@H](CO)[C@@H](O)[C@H](N)[C@H]3O)[C@H](N)C[C@@H]2N)[C@H](N)C[C@@H]1O  MIC (168): 1.2 µg/mL
C[n+]1c(/C=C/c2ccc(O)cc2)cc(/C=C2\Sc3ccccc3N2CCCN2CCCC2)c2ccccc21.[I-]  MIC (broth dilution; 168): 16 µg/mL
CCCCCC/C=C\CCCCCCCCCc1cc(O)cc(O)c1  MIC (broth dilution; 168): > 64 µg/mL
O=C1NC(=S)S/C1=C\c1ccc(-c2ccc(N(c3ccccc3)c3ccccc3)cc2)cc1  MIC (broth dilution; ATCC6633): 1000 µg/mL
CO[C@H]1/C=C/O[C@@]2(C)Oc3c(C)c(O)c4c(O)c(c(/C=N/N5CCN(C)CC5)c(O)c4c3C2=O)NC(=O)/C(C)=C\C=C\[C@H](C)[C@H](O)[C@@H](C)[C@@H](O)[C@@H](C)[C@H](OC(C)=O)[C@@H]1C  MIC (broth dilution; 168): 4 µg/mL
c1ccc(NCc2ccc(Oc3ccccn3)cc2)cc1  MIC: 1.6 µg/mL
CC1=NN(CNc2ccc(Cl)cc2)C(=O)C1=NNn1c(-c2ccccc2)nc2ccccc2c1=O  MIC (broth dilution; 24 h): 103 µM
CSc1ccc(/C=C/c2cc(/C=C3\Sc4ccccc4N3CCCN3CCCC3)c3ccccc3[n+]2C)cc1.[I-]  MIC (broth dilution; 168): 16 µg/mL
CCCCCCC[P+](/C=C(/c1ccccc1)c1cc(Cl)ccc1O)(CCCCCCC)CCCCCCC  MIC (21 h): 10 µM
O=C(O)CN1C(=O)/C(=C/c2c3ccccc3c(-c3ccc(N(c4ccccc4)c4ccccc4)cc3)c3ccccc23)SC1=S  MIC (broth dilution; ATCC6633): > 1000 µg/mL
CC(=O)NCN1N=C(C)C(=NNn2c(-c3ccccc3)nc3ccccc3c2=O)C1=O  MIC (broth dilution; 24 h): 59.9 µM
CCC[P+](/C=C(/c1ccccc1)c1cc(Cl)ccc1O)(CCC)CCC  MIC (21 h): > 40 µM
CN[C@H](CC(C)C)C(=O)N[C@H]1C(=O)N[C@@H](CC(N)=O)C(=O)N[C@H]2C(=O)N[C@H]3C(=O)N[C@H](C(=O)N[C@H](C(=O)O)c4cc(O)cc(O)c4-c4cc3ccc4O)[C@H](O)c3ccc(c(Cl)c3)Oc3cc2cc(c3O[C@@H]2O[C@H](CO)[C@@H](O)[C@H](O)[C@H]2O[C@H]2C[C@](C)(N)[C@H](O)[C@H](C)O2)Oc2ccc(cc2Cl)[C@H]1O  MIC (broth dilution; 168): 0.25 µg/mL
CC1=NN(CNc2ccc(C(=O)O)cc2)C(=O)C1=NNn1c(-c2ccccc2)nc2ccccc2c1=O  MIC (broth dilution; 24 h): 50.5 µM
C/C=C(\C)c1cc(O)c(C)c(OC(=O)c2c(C)cc(O)c(Cl)c2O)c1  MIC (broth dilution; BS01): 4 µg/mL
C[n+]1c(/C=C/c2c[nH]c3ccccc23)cc(/C=C2\Sc3ccccc3N2CCCN2CCCC2)c2ccccc21.[I-]  MIC (broth dilution; 168): 2 µg/mL
O=C(O)CN1C(=O)/C(=C/c2ccc(-c3ccc(N(c4ccccc4)c4ccccc4)cc3)c3ccccc23)NC1=S  MIC (broth dilution; ATCC6633): > 1000 µg/mL
Cc1cccc(NCc2ccc(Oc3ccccn3)cc2)c1  MIC: > 3.1 µg/mL
O=C(O)CN1C(=O)/C(=C/c2ccc(-c3ccc(N(c4ccccc4)c4ccccc4)cc3)cc2)SC1=S  MIC (broth dilution; ATCC6633): 1.95 µg/mL
CCCCOC(=O)c1cc(O)c(O)c(O)c1  MIC (broth dilution; ATCC6633): > 200 µM
